# According to ChEMBL document CHEMBL2040803, “Synthesis and anticonvulsant activity of ethyl 1-(2-arylhydrazinecarboxamido)-2,2-dimethylcyclopropanecarboxylate derivatives” (Eur J Med Chem, 2012):
# Active and inactive are the calls of the source.
# System: Mus musculus
# Test: Neurotoxicity in Kunming mouse at 300 mg/kg, ip after 0.5 hr by rotorod test
# Assay type: toxicity, organism-based
# Set-up: dose 300 mg/kg, route intraperitoneal
# Conditions: in vivo
# Outline: (§1)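 Trained male Kunming mice were given ip doses of 30, 100 or 300 mg/kg, one to four per dose. They were placed on a 1 in. knurled rod rotating at 6 rpm, and examined at 0.5 h and 4.0 h. Neurotoxicity was inability to keep balance for at least 1 min in each of four trials. The value is the minimal dose giving toxicity in half or more of the mice.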
row,Structure (SMILES),Activity
1,CCC1(C)CC(=O)NC1=O (configuration not stated) [ETHOSUXIMIDE],Non-toxic
2,CCOC(=O)C1(NC(=O)NNC(=O)c2ccc([N+](=O)[O-])cc2)CC1(C)C (configuration not stated),Non-toxic
3,CCOC(=O)C1(NC(=O)NNC(=O)c2ccccc2Cl)CC1(C)C (configuration not stated),Non-toxic
4,CCOC(=O)C1(NC(=O)NNC(=O)c2cccc(C)c2)CC1(C)C (configuration not stated),Non-toxic
5,CCOC(=O)C1(NC(=O)NNC(=O)c2ccc(C)cc2)CC1(C)C (configuration not stated),Non-toxic
6,CCOC(=O)C1(NC(=O)NNC(=O)c2ccccc2C)CC1(C)C (configuration not stated),Non-toxic
7,CCOC(=O)C1(NC(=O)NNC(=O)c2ccccc2)CC1(C)C (configuration not stated),Toxic

# System: Mus musculus
# Test: Anticonvulsant activity in Kunming mouse assessed as protection against maximal electroshock-induced seizures at 100 mg/kg, ip measured after 0.5 hr
# Assay type: functional, organism-based
# Set-up: dose 100 mg/kg
# Conditions: not given
# Outline: (§2)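 Male Kunming mice (20 ± 2.0 g) were dosed ip at 30, 100 and 300 mg/kg as a suspension in 0.5% methylcellulose, one to four mice per dose. A 60-Hz, 50-mA current was applied through corneal electrodes for 0.25 s at 0.5 h and 4.0 h after dosing. Absence of hindlimb tonic extension counted as protection. The value is the minimal dose protecting half or more of the mice.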
row,Structure (SMILES),Activity
1,CCOC(=O)C1(NC(=O)NNC(=O)c2ccc([N+](=O)[O-])cc2)CC1(C)C (configuration not stated),Active
2,CCOC(=O)C1(NC(=O)NNC(=O)c2ccccc2Cl)CC1(C)C (configuration not stated),Active
3,CCOC(=O)C1(NC(=O)NNC(=O)c2cccc(C)c2)CC1(C)C (configuration not stated),Active
4,CCOC(=O)C1(NC(=O)NNC(=O)c2ccc(C)cc2)CC1(C)C (configuration not stated),Active
5,CCOC(=O)C1(NC(=O)NNC(=O)c2ccccc2C)CC1(C)C (configuration not stated),Active

# System: Mus musculus
# Test: Anticonvulsant activity in Kunming mouse assessed as protection against maximal electroshock-induced seizures at 100 mg/kg, ip measured after 4 hrs
# Assay type: functional, organism-based
# Set-up: dose 100 mg/kg
# Conditions: not given
# Outline: as §2
row,Structure (SMILES),Activity
1,CCOC(=O)C1(NC(=O)NNC(=O)c2ccccc2C)CC1(C)C (configuration not stated),Active

# System: Mus musculus
# Test: Anticonvulsant activity in Kunming mouse assessed as protection against subcutaneous pentylenetetrazol-induced clonic seizures at 300 mg/kg, ip measured after 4 hrs
# Assay type: functional, organism-based
# Set-up: dose 300 mg/kg
# Conditions: not given
# Outline: (§3)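 Male Kunming mice (20 ± 2.0 g) received ip doses of 30, 100 or 300 mg/kg as a suspension in 0.5% methylcellulose, one to four mice per dose. Pentylenetetrazole in 0.9% saline was injected subcutaneously. Protection meant failure to show even a threshold seizure (a single clonic spasm lasting at least 5 s), read at 0.5 h and 4.0 h. Activity was scored as the minimal dose protecting half or more of the mice.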
row,Structure (SMILES),Activity
1,CCC1(C)CC(=O)NC1=O (configuration not stated) [ETHOSUXIMIDE],Active
2,CCOC(=O)C1(NC(=O)NNC(=O)c2ccc([N+](=O)[O-])cc2)CC1(C)C (configuration not stated),inactive
3,CCOC(=O)C1(NC(=O)NNC(=O)c2ccccc2Cl)CC1(C)C (configuration not stated),inactive
4,CCOC(=O)C1(NC(=O)NNC(=O)c2cccc(C)c2)CC1(C)C (configuration not stated),inactive
5,CCOC(=O)C1(NC(=O)NNC(=O)c2ccc(C)cc2)CC1(C)C (configuration not stated),Active
6,CCOC(=O)C1(NC(=O)NNC(=O)c2ccccc2C)CC1(C)C (configuration not stated),inactive
7,CCOC(=O)C1(NC(=O)NNC(=O)c2ccccc2)CC1(C)C (configuration not stated),inactive

# System: Mus musculus
# Test: Anticonvulsant activity in Kunming mouse assessed as protection against maximal electroshock-induced seizures at 300 mg/kg, ip measured after 0.5 hr
# Assay type: functional, organism-based
# Set-up: dose 300 mg/kg
# Conditions: not given
# Outline: as §2
row,Structure (SMILES),Activity
1,CCC1(C)CC(=O)NC1=O (configuration not stated) [ETHOSUXIMIDE],inactive
2,CCOC(=O)C1(NC(=O)NNC(=O)c2ccccc2)CC1(C)C (configuration not stated),Active

# System: Mus musculus
# Test: Neurotoxicity in Kunming mouse at 300 mg/kg, ip after 4 hrs by rotorod test
# Assay type: toxicity, organism-based
# Set-up: dose 300 mg/kg, route intraperitoneal
# Conditions: in vivo
# Outline: as §1
row,Structure (SMILES),Activity
1,CCC1(C)CC(=O)NC1=O (configuration not stated) [ETHOSUXIMIDE],Non-toxic
2,CCOC(=O)C1(NC(=O)NNC(=O)c2ccc([N+](=O)[O-])cc2)CC1(C)C (configuration not stated),Toxic
3,CCOC(=O)C1(NC(=O)NNC(=O)c2ccccc2Cl)CC1(C)C (configuration not stated),Toxic
4,CCOC(=O)C1(NC(=O)NNC(=O)c2cccc(C)c2)CC1(C)C (configuration not stated),Non-toxic
5,CCOC(=O)C1(NC(=O)NNC(=O)c2ccc(C)cc2)CC1(C)C (configuration not stated),Toxic
6,CCOC(=O)C1(NC(=O)NNC(=O)c2ccccc2C)CC1(C)C (configuration not stated),Non-toxic
7,CCOC(=O)C1(NC(=O)NNC(=O)c2ccccc2)CC1(C)C (configuration not stated),Non-toxic

# System: Mus musculus
# Test: Anticonvulsant activity in Kunming mouse assessed as protection against maximal electroshock-induced seizures at 300 mg/kg, ip measured after 4 hrs
# Assay type: functional, organism-based
# Set-up: dose 300 mg/kg
# Conditions: not given
# Outline: as §2
row,Structure (SMILES),Activity
1,CCC1(C)CC(=O)NC1=O (configuration not stated) [ETHOSUXIMIDE],inactive
2,CCOC(=O)C1(NC(=O)NNC(=O)c2ccc([N+](=O)[O-])cc2)CC1(C)C (configuration not stated),inactive
3,CCOC(=O)C1(NC(=O)NNC(=O)c2ccccc2Cl)CC1(C)C (configuration not stated),Active
4,CCOC(=O)C1(NC(=O)NNC(=O)c2cccc(C)c2)CC1(C)C (configuration not stated),inactive
5,CCOC(=O)C1(NC(=O)NNC(=O)c2ccc(C)cc2)CC1(C)C (configuration not stated),inactive
6,CCOC(=O)C1(NC(=O)NNC(=O)c2ccccc2)CC1(C)C (configuration not stated),inactive

# System: Mus musculus
# Test: Anticonvulsant activity in Kunming mouse assessed as protection against subcutaneous pentylenetetrazol-induced clonic seizures at 300 mg/kg, ip measured after 0.5 hrs
# Assay type: functional, organism-based
# Set-up: dose 300 mg/kg
# Conditions: not given
# Outline: as §3
row,Structure (SMILES),Activity
1,CCOC(=O)C1(NC(=O)NNC(=O)c2ccc([N+](=O)[O-])cc2)CC1(C)C (configuration not stated),inactive
2,CCOC(=O)C1(NC(=O)NNC(=O)c2ccccc2Cl)CC1(C)C (configuration not stated),Active
3,CCOC(=O)C1(NC(=O)NNC(=O)c2cccc(C)c2)CC1(C)C (configuration not stated),inactive
4,CCOC(=O)C1(NC(=O)NNC(=O)c2ccc(C)cc2)CC1(C)C (configuration not stated),inactive
5,CCOC(=O)C1(NC(=O)NNC(=O)c2ccccc2)CC1(C)C (configuration not stated),Active

# System: Mus musculus
# Test: Anticonvulsant activity in Kunming mouse assessed as protection against subcutaneous pentylenetetrazol-induced clonic seizures at 100 mg/kg, ip measured after 0.5 hrs
# Assay type: functional, organism-based
# Set-up: dose 100 mg/kg
# Conditions: not given
# Outline: as §3
row,Structure (SMILES),Activity
1,CCC1(C)CC(=O)NC1=O (configuration not stated) [ETHOSUXIMIDE],Active
2,CCOC(=O)C1(NC(=O)NNC(=O)c2ccccc2C)CC1(C)C (configuration not stated),Active
